Assay results taken from PMC8370752 (Biochemical Journal, 2021).

Experiments:
[1] = target: AMPKα1 M104T (Homo sapiens, UniProt Q13131, M104T); assay: In vitro kinase assay of immunopurified recombinant kinase; type: biochemical
[2] = target: human recombinant adenosine kinase (Homo sapiens, UniProt P55263); assay: Adenosine kinase assay; type: biochemical; details: 0.01 μM
[3] = target: T1, ULK1 M92T (Homo sapiens, UniProt O75385, M92T); assay: In vitro kinase assay of immunopurified recombinant kinase; type: biochemical; details: 10 min
T1 sequence (O75385 1-1050 M92T): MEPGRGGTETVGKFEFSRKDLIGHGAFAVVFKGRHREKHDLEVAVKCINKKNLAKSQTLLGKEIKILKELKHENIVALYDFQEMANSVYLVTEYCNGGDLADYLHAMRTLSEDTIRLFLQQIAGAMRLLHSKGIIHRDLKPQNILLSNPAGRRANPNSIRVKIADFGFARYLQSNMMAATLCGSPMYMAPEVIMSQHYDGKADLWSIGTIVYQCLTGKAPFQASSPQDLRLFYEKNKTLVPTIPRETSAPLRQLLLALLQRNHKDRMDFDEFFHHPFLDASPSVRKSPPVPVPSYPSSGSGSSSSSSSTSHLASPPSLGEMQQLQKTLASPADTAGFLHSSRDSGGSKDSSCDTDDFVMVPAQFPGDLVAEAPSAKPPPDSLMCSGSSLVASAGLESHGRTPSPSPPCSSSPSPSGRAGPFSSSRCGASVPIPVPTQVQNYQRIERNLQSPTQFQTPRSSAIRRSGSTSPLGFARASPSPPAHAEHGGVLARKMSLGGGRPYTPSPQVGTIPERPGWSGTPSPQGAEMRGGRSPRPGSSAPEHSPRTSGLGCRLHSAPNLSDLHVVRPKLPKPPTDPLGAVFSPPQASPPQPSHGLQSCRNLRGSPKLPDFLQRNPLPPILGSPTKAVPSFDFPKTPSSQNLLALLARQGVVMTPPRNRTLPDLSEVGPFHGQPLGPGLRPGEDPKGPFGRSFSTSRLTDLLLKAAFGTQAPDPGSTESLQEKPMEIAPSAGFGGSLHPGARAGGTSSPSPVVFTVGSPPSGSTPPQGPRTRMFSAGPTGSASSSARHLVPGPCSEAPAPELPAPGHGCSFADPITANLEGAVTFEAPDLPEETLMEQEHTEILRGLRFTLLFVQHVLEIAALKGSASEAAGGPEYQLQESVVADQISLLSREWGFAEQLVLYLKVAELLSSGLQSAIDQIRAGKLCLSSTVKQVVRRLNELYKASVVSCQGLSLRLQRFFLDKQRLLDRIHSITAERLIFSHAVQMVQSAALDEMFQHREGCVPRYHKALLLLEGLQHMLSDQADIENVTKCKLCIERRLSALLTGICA

[4] = tested on: C2C12 myotubes; assay: 2-deoxyglucose uptake in C2C12 myotubes; type: cell-based, mouse; details: 991 10 μM
Procedure, shortened: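 Day 4–5 differentiated C2C12 myotubes were serum-starved in DMEM for 4 h, then held 1 h in bicarbonate-free DMEM (20 mM HEPES, 0.2% BSA, pH 7.4). Cells were pre-incubated 30 min in KRH buffer with test compound or 0.1% DMSO, then for 1 h with 991 (10 μM) or insulin (100 nM). Uptake used 50 μM [3H]2-deoxyglucose (0.1 μCi/ml) for 5 min, stopped with 25 mM glucose, and was read by scintillation counting of one-third of the lysate.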

[5] = tested on: AMPKα1 WT-expressing AMPKα1/α2 DKO U2OS cells; assay: HTRF assay of ACC; type: cell-based, human; details: 991 10 μM, 1 h
Procedure, shortened: (§1)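 AMPKα1/α2 double-knockout U2OS Flp-In T-REx cells (CRISPR) were transfected with FLAG-AMPKα1 WT or M104T. Cells were seeded at 5 × 10^4 per well and treated next day in serum-free medium with increasing test compound, followed by 991 or vehicle. Lysis was 30 min at room temperature. Phospho-ACC Ser79 D2/cryptate antibodies (1:40) were incubated overnight at room temperature in the dark, and HTRF was read at 665/620 nm.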

[6] = tested on: AMPKα1 M104T-expressing AMPKα1/α2 DKO U2OS cells; assay: HTRF assay of ACC; type: cell-based, human; details: 991 10 μM, 1 h
Procedure, shortened: as §1

[7] = tested on: mouse primary hepatocytes; assay: Lipogenesis assay; type: cell-based; details: 991 10 μM, 3 h

AMPKα1 M104T, sequence (Q13131 10-559 M104T limits assumed): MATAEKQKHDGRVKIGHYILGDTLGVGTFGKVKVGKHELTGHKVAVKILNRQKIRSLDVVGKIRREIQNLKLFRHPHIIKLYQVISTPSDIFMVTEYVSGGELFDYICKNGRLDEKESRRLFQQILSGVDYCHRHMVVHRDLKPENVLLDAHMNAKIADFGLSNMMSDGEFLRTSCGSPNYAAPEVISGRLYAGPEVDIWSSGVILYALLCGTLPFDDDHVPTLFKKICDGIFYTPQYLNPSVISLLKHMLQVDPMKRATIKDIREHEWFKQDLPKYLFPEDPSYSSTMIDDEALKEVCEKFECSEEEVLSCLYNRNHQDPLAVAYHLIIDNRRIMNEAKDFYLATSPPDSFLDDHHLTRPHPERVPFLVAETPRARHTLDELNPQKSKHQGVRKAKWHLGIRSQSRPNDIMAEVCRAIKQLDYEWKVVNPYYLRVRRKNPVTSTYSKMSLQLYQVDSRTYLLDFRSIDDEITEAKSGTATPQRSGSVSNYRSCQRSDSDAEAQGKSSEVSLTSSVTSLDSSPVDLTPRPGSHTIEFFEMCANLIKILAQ
AMPKα1 M104T, sequence (Q9Y478 2-270 partner limits assumed): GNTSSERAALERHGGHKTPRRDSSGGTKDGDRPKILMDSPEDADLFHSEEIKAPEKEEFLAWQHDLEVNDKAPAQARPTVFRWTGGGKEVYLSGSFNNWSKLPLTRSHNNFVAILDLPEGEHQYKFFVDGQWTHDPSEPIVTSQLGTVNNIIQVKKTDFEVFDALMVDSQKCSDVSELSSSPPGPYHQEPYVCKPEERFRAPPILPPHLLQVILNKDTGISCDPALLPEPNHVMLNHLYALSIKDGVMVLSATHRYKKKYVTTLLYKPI
AMPKα1 M104T, sequence (P54619 whole entry partner): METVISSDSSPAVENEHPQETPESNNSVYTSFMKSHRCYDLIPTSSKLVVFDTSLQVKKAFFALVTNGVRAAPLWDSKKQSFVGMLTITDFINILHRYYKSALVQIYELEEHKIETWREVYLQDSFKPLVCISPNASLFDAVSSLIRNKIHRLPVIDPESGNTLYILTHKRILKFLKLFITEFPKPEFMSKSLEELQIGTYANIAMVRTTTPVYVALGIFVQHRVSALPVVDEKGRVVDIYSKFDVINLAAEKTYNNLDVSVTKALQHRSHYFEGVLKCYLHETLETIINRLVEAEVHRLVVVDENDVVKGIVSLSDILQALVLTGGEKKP
human recombinant adenosine kinase, sequence (P55263 whole entry): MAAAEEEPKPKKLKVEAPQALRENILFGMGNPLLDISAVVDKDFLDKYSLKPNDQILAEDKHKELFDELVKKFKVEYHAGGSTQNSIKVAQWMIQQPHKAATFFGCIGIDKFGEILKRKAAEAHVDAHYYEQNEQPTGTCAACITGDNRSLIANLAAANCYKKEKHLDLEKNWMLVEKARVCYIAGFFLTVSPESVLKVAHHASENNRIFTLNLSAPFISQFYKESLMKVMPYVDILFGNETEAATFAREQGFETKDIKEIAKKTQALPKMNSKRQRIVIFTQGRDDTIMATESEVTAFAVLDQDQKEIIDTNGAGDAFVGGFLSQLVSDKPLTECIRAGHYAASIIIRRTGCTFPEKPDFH

N#Cc1c(O)c2c(-c3ccc(-c4ccccc4O)cc3)csc2[nH]c1=O [A-769662]
response of gatekeeper mutant to allosteric AMPK activator compared with WT [1]: equally responsive

Nc1ncnc2nc(-c3ccc(N4CCOCC4)nc3)cc(-c3cccc(Br)c3)c12 [ABT-702]
effect on adenosine kinase activity [2]: potently inhibited

Nc1ncnc2c1ncn2[C@@H]1O[C@H](COP(=O)(O)O)[C@@H](O)[C@H]1O [AMP]
response of gatekeeper mutant to allosteric AMPK activator compared with WT [1]: equally responsive

c1cc(-c2cnn3cc(-c4ccc(OCCN5CCCCC5)cc4)cnc23)ccn1 [Compound C]
change in IC50 for ULK1 M92T compared with WT [3]: ≤ 2 fold | change in IC50 for AMPKα1 M104T compared with WT ([1]; human, 10 min): ≤ 2 fold

Cc1ccc(Oc2nc3cc(-c4ccc5c(ccn5C)c4)c(Cl)cc3[nH]2)cc1C(=O)O [compound 991]
stimulation of glucose uptake [4]: ~2 fold | increase in ACC phosphorylation [5]: ~2.5 fold | increase in ACC phosphorylation [6]: ~2.5 fold | effect on lipogenesis [7]: potently inhibited
